In ChEMBL document CHEMBL1155278, “3,4-Diaryl-isoxazoles and -imidazoles as potent dual inhibitors of p38alpha mitogen activated protein kinase and casein kinase 1delta” (J Med Chem, 2009):

What was measured:
[1] = target: Ephrin type-A receptor 2 (Homo sapiens) (UniProt P29317); assay: Inhibition of EPHA2 assessed as residual activity at 10 uM by Cherenkov counting relative to control in presence of 50 uM ATP
Method in brief: (§1)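 Single-point profiling at 10 µM in a panel of 78 protein kinases. Kinase activity is expressed as a percentage relative to control assays without compound.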

[2] = target: Homeodomain-interacting protein kinase 3 (Homo sapiens) (UniProt Q9H422); assay: Inhibition of HIPK3 assessed as residual activity at 10 uM by Cherenkov counting relative to control; method in brief: as §1
[3] = target: Calcium/calmodulin-dependent protein kinase kinase 1 (Homo sapiens) (UniProt Q8N5S9); assay: Inhibition of CAMKKalpha assessed as residual activity at 10 uM by Cherenkov counting relative to control; method in brief: as §1
[4] = target: Serine/threonine-protein kinase PAK 6 (Homo sapiens) (UniProt Q9NQU5); assay: Inhibition of PAK6 assessed as residual activity at 10 uM by Cherenkov counting relative to control in presence of 20 uM ATP
Sequence of Serine/threonine-protein kinase PAK 6 (Homo sapiens) (Q9NQU5 whole entry, looked up): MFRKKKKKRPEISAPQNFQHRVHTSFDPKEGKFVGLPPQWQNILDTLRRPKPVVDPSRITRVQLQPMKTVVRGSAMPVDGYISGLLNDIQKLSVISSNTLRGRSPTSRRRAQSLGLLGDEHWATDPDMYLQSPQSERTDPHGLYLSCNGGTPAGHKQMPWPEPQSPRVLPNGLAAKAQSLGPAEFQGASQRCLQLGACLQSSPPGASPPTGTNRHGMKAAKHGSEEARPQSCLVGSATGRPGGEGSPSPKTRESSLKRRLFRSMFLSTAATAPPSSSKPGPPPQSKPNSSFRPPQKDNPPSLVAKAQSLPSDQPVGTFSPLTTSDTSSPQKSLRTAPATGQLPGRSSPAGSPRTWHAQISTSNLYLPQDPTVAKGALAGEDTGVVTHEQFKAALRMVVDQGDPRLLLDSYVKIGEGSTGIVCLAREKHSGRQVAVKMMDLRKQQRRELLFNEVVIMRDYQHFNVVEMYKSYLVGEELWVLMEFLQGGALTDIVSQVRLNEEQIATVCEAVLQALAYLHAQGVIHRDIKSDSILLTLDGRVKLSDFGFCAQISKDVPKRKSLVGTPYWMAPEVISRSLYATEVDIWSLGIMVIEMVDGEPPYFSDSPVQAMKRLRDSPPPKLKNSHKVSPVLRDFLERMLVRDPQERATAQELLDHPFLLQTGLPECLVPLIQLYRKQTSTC

[5] = target: Aurora kinase C (Homo sapiens) (UniProt Q9UQB9); assay: Inhibition of Aurora C assessed as residual activity at 10 uM by Cherenkov counting relative to control; method in brief: as §1
[6] = target: Ribosomal protein S6 kinase alpha-3 (Homo sapiens) (UniProt P51812); assay: Inhibition of RSK2 assessed as residual activity at 10 uM by Cherenkov counting relative to control in presence of 50 uM ATP
Sequence of Ribosomal protein S6 kinase alpha-3 (Homo sapiens) (P51812 whole entry): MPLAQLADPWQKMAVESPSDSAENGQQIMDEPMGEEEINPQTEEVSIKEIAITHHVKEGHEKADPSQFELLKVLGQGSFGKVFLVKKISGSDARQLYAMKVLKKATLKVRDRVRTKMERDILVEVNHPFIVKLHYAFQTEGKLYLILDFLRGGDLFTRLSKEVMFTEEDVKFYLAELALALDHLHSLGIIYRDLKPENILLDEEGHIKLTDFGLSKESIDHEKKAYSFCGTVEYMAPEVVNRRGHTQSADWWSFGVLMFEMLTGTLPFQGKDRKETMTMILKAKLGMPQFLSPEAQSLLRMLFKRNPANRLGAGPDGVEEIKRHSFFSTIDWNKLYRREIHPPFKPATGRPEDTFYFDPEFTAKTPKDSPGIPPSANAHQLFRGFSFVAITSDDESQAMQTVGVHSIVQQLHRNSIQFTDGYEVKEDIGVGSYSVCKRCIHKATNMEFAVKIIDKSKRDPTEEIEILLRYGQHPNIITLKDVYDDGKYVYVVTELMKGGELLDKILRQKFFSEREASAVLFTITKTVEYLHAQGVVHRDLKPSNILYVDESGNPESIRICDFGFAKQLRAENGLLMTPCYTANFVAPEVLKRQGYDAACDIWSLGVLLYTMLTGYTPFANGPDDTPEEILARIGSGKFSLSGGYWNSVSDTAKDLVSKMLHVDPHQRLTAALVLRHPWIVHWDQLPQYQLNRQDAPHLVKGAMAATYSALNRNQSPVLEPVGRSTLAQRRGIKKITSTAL
Method in brief: (§2)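 Single-concentration profiling at 10 μM in a 78-kinase panel. Kinase activity is expressed as a percentage of control assays run without compound.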

[7] = target: Protein kinase C alpha type (Homo sapiens) (UniProt P17252); assay: Inhibition of PKCalpha assessed as residual activity at 10 uM by Cherenkov counting relative to control in presence of 20 uM ATP; method in brief: as §2
[8] = target: Mitogen-activated protein kinase 14 (Homo sapiens, UniProt Q16539); assay: Inhibition of p38alpha assessed as residual activity at 0.1 uM by Cherenkov counting relative to control
Sequence of Mitogen-activated protein kinase 14 (Q16539 whole entry): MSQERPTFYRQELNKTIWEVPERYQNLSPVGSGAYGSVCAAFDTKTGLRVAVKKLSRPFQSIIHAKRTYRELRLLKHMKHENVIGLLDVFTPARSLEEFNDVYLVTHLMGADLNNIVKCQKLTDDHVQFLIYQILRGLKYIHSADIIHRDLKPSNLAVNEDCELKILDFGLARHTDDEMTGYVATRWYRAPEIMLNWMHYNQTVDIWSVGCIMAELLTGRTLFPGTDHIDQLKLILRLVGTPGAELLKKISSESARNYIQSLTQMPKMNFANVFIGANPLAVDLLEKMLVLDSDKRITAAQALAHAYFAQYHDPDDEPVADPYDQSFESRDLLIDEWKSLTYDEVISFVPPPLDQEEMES
Method in brief: (§3)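 Single-concentration screen at 0.1 μM in a 76-kinase panel. ATP for each kinase was set near its Km for ATP. Residual activity is given as a percentage of control assays without compound, mean of n = 3 ± SD.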

[9] = Inhibition of PKA assessed as residual activity at 0.1 uM by Cherenkov counting relative to control in presence of 20 uM ATP
Method in brief: (§4)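 Single-concentration selectivity screen at 0.1 μM against a panel of 76 protein kinases. Each kinase was run at an ATP level approximating its Km for ATP. Output is mean residual activity as % of the control assay without compound, n = 3 ± SD.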

[10] = target: Dual specificity mitogen-activated protein kinase kinase 1 (Homo sapiens) (UniProt Q02750); assay: Inhibition of MKK1 assessed as residual activity at 0.1 uM by Cherenkov counting relative to control in presence of 5 uM ATP; method in brief: as §4
Sequence of Dual specificity mitogen-activated protein kinase kinase 1 (Homo sapiens) (Q02750 whole entry): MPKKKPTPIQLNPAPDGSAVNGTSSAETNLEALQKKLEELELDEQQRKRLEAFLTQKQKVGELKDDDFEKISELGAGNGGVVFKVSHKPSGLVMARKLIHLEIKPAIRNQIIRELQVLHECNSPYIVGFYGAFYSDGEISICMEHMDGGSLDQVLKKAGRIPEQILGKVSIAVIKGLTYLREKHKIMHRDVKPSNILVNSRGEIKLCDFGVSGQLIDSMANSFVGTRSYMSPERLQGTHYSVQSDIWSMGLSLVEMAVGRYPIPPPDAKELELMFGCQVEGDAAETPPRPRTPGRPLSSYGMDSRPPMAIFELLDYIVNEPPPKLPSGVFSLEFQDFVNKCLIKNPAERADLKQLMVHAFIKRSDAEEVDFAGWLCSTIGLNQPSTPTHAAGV

[11] = target: T1, Serine/threonine-protein kinase BRSK2 (Homo sapiens) (UniProt Q8IWQ3); assay: Inhibition of BRSK2 assessed as residual activity at 0.1 uM by Cherenkov counting relative to control in presence of 50 uM ATP
T1 sequence (whole entry): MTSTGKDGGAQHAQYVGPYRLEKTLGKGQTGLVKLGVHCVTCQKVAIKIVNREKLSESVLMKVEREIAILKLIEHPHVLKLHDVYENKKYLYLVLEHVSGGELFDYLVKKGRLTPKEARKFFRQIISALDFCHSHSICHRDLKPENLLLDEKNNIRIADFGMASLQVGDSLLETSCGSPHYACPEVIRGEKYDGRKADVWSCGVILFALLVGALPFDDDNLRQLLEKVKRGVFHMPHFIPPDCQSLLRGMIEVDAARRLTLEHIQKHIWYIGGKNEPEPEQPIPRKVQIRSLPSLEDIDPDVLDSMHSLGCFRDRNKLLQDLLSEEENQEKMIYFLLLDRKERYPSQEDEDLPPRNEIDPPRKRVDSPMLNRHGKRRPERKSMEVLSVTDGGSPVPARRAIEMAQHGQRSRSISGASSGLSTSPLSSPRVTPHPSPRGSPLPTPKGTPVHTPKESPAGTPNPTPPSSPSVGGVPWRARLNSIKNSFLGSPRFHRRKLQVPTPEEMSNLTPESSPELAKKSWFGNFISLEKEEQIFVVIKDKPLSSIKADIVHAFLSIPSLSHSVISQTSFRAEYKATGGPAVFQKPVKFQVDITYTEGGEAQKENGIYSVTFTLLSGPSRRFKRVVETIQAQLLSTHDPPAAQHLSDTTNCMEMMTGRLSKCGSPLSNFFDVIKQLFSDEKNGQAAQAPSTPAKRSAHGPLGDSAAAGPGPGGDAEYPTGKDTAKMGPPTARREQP
Method in brief: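 Single-concentration screen at 0.1 µM across a panel of 76 protein kinases. Each kinase was run at an ATP concentration approximating its ATP Km. Results are % mean residual activity versus control assays without compound (n = 3 ± SD).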

[12] = target: Rho-associated protein kinase 2 (Homo sapiens) (UniProt O75116); assay: Inhibition of ROCK2 assessed as residual activity at 0.1 uM by Cherenkov counting relative to control in presence of 20 uM ATP; method in brief: as §3
Sequence of Rho-associated protein kinase 2 (Homo sapiens) (O75116 whole entry, looked up): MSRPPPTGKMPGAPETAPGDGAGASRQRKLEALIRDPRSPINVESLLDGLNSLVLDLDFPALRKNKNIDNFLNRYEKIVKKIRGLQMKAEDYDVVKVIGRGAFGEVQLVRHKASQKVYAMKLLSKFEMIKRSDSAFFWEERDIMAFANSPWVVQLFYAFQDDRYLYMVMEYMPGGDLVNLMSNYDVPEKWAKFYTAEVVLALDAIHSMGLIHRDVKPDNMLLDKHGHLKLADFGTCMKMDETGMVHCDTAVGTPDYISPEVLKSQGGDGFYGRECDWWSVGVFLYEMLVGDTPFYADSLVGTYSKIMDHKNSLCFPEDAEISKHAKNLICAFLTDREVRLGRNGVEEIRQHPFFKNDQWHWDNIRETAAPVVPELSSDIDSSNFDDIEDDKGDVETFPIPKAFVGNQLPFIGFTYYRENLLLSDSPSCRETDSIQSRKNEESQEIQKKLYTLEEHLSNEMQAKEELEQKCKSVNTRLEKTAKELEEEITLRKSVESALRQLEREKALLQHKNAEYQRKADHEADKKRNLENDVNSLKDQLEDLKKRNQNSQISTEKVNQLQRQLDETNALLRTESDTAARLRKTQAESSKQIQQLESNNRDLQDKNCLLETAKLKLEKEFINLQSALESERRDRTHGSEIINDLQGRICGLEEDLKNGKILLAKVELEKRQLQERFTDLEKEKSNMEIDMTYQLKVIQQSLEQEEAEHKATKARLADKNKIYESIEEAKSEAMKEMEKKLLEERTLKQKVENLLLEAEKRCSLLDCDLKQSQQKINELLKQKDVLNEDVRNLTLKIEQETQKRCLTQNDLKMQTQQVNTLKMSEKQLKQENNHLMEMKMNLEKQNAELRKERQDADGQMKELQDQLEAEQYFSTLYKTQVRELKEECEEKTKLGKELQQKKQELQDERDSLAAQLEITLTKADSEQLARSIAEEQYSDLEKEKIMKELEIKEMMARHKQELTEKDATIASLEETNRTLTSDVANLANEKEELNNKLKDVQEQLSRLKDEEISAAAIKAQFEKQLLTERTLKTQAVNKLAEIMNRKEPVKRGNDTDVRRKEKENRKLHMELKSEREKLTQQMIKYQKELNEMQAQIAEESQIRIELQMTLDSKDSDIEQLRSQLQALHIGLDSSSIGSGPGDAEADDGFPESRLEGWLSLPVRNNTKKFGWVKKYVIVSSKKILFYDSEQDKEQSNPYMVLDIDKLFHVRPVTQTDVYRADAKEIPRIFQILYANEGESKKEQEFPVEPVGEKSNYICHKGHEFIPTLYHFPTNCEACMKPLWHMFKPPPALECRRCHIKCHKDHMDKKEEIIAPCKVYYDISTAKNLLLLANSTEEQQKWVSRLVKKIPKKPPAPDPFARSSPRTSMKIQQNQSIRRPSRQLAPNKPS

[13] = target: T2, Serine/threonine-protein kinase Nek2 (Homo sapiens) (UniProt P51955); assay: Inhibition of NEK2a assessed as residual activity at 0.1 uM by Cherenkov counting relative to control in presence of 50 uM ATP; method in brief: as §4
T2 sequence (whole entry): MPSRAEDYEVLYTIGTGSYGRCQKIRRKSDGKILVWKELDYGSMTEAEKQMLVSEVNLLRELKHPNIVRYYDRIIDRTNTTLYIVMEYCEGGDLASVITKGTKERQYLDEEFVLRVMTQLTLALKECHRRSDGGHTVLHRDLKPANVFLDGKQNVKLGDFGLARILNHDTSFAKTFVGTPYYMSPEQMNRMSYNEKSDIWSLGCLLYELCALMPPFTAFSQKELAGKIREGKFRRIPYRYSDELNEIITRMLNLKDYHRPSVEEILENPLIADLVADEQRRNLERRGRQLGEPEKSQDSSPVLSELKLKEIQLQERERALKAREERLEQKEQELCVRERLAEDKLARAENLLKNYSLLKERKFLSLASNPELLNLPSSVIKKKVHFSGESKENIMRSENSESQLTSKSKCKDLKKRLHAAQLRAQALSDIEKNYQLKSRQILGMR

[14] = target: Ribosomal protein S6 kinase beta-1 (Homo sapiens) (UniProt P23443); assay: Inhibition of S6K1 assessed as residual activity at 0.1 uM by Cherenkov counting relative to control in presence of 20 uM ATP; method in brief: as §3
Sequence of Ribosomal protein S6 kinase beta-1 (Homo sapiens) (P23443 whole entry, looked up): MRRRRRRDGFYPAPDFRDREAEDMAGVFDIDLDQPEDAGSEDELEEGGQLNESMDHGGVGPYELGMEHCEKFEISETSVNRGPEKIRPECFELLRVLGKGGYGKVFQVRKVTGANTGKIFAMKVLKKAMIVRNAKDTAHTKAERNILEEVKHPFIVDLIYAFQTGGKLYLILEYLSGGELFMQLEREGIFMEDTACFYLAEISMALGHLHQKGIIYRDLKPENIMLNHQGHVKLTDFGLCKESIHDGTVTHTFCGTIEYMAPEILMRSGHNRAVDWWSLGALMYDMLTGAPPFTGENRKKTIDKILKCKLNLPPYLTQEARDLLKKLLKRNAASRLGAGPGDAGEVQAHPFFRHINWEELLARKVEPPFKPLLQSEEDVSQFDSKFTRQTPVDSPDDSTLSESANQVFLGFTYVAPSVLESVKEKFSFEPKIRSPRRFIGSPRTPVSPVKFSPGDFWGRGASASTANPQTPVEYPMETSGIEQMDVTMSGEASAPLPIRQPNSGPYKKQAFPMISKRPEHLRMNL

SMILES | Activity [1] | Activity [2] | Activity [3] | Activity [4] | Activity [5] | Activity [6] | Activity [7] | Activity [8] | Activity [9] | Activity [10] | Activity [11] | Activity [12] | Activity [13] | Activity [14]
CC(C)c1onc(-c2ccc(F)cc2)c1-c1ccncc1 | 79% | 92% | 91% | 100% | 110% | 113% | 95% | – | – | – | – | – | – | –
COc1ccc(/C=C/C(=O)Nc2cc(-c3[nH]c([S+](C)[O-])nc3-c3ccc(F)cc3)ccn2)c(OC)c1 (stereo not drawn) | – | – | – | – | – | – | – | 5% | 92% | 18% | 97% | 88% | 92% | 74%
COc1ccc(/C=C/C(=O)Nc2cc(-c3[nH]c(SC)nc3-c3ccc(F)cc3)ccn2)c(OC)c1 | – | – | – | – | – | – | – | 3% | 84% | 27% | 86% | 81% | 91% | 67%
CC(C)c1noc(-c2ccc(F)cc2)c1-c1ccncc1 | 81% | 100% | 103% | 102% | 35% | 120% | 104% | – | – | – | – | – | – | –
